Results published in ChEMBL document CHEMBL1142156, “Pharmacokinetic interaction between voriconazole and methadone at steady state in patients on methadone therapy” (Antimicrob Agents Chemother, 2007).

Key:
Assay type in all cases: ADME, organism-based
[1] = Cmax in opiate abstinence syndrome patient at 30 to 100 mg, po QD after 2 days; details: human, in vivo
Procedure, shortened: (§1)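 Male patients on individualized once-daily methadone (30-100 mg) sampled on day 2, before any coadministration. Plasma taken at 1, 2, 3, 4, 6, 8, 10, 12, 16 and 24 h postdose. (R)- and (S)-methadone quantified by chiral LC-MS/MS (range 5 to 500 ng/ml per enantiomer). Noncompartmental analysis: Cmax/Tmax observed, AUC0-24 by linear/log-trapezoidal method. Normalized lines scaled to a 100-mg dose.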

Homo sapiens [2] = test: Dose normalized AUC (0-24h) in opiate abstinence syndrome patient at 30 to 100 mg, po QD after 2 days; details: in vivo; procedure, shortened: as §1
[3] = AUC (0-24h) in opiate abstinence syndrome patient at 30 to 100 mg, po QD after 2 days; details: human, plasma; procedure, shortened: as §1
[4] = Dose normalized Tmax in opiate abstinence syndrome patient at 30 to 100 mg, po QD after 2 days; details: human, in vivo; procedure, shortened: as §1
Homo sapiens [5] = test: Dose normalized Cmax in opiate abstinence syndrome patient at 30 to 100 mg, po QD after 2 days; details: in vivo, 48 h; procedure, shortened: as §1

Compound	Cmax [1]	AUC (Homo sapiens [2])	AUC [3]	Tmax [4]	Cmax (Homo sapiens [5])
CCC(=O)C(C[C@H](C)N(C)C)(c1ccccc1)c1ccccc1 [ESMETHADONE]	287 ng/mL	5730 ng·h/mL	4030 ng·h/mL	1 h	366 ng/mL
CCC(=O)C(C[C@@H](C)N(C)C)(c1ccccc1)c1ccccc1 [LEVOMETHADONE]	256 ng/mL	5540 ng·h/mL	4300 ng·h/mL	1 h	322 ng/mL
